Series [1] relates to Mus musculus. As to the kind of experiment: Effect on amphetamine-induced hyperactivity in Swiss albino mouse at 5 mg/kg, sc administered 30 mins before amphetamine challenge. More on the design: dose 5 mg/kg. It is filed as functional, organism-based. An outline of the steps:
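Mice received compound i.p. (0.1 LD50, 0.5% methylcellulose suspension) 60 min before test. Amphetamine 5 mg kg-1 s.c. was given 30 min before test. Locomotion of single male Albino Swiss mice recorded in photoresistor actometers for 30 min. Vehicle controls. Student's t-test.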

Series [2] relates to Mus musculus. Description: Depression of spontaneous locomotor activity in Swiss albino mouse at 0.05 times LD50, ip dose measured for 30 mins. It counts as functional, organism-based. Put shortly:
(§1)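 Spontaneous locomotion of single male Albino Swiss mice recorded in photoresistor actometers for 30 min. Compound given i.p. at 0.05 or 0.1 LD50 as 0.5% methylcellulose suspension 60 min before test. Vehicle controls. Student's t-test.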

The next series has as its system Vaccinia virus. As to the kind of experiment: Antiviral activity against Vaccinia virus infected in african green monkey Vero76 cells after 3 days by plaque reduction assay. It counts as functional, organism-based. The settings on record: Orthopoxvirus vaccinia; Vero 76. In general terms: Plaque reduction counts the foci of infection that form in a cell layer.
The test system of series [3] is Mus musculus. As to the kind of experiment: Depression of spontaneous locomotor activity in Swiss albino mouse at 0.1 times LD50, ip dose measured for 30 mins. It counts as functional, organism-based. An outline of the steps:
as §1

The species named for series [4] is Mus musculus. As to the kind of experiment: Decrease in body temperature in normothermic Swiss albino mouse within 30 to 90 mins. It counts as ADME, organism-based. The conditions noted are these: in vivo.
In a further series the test system is Yellow fever virus. Description: Antiviral activity against Yellow fever virus infected in BHK-21 cells assessed as protection against virus induced cytopathogenicity after 3 to 4 days by MTT assay. It is filed as functional, organism-based. Put shortly:
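BHK cells were seeded at 5 × 10^4 per well and grown overnight to monolayers, then infected at m.o.i. 0.01 in serum-free medium. One hour later, MEM Earle's with 1% FCS (final) and serial compound dilutions were added. After 3–4 days at 37 °C, viability was read by MTT. EC50 is the concentration giving 50% protection from virus-induced cytopathogenicity.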

In series [5] the test system is Respiratory syncytial virus. Description: Antiviral activity against Respiratory syncytial virus infected in african green monkey Vero76 cells after 5 days by plaque reduction assay. It counts as functional, organism-based. The conditions noted are these: Vero 76. Put shortly: (§2)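 Vero 76 monolayers (2×10^5 cells/well, overnight) infected to give 50–100 PFU/well. Unadsorbed virus removed, then DMEM with 1% FCS, 0.75% methylcellulose and serial compound dilutions added. Incubated at 37 °C for 3 days (CVB-2, HSV-1) or 5 days (RSV). Fixed and stained with 50% ethanol/0.8% crystal violet in PBS; plaques counted.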

Series [6] has as its system Mus musculus. Description: Acute toxicity in ip dosed Swiss albino mouse assessed as mortality within 48 hrs. It is filed as organism-based. The conditions noted are these: in vivo. An outline of the steps:
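Male Albino Swiss mice (18–30 g) received compound i.p. as a suspension in 0.5% aqueous methylcellulose, 10 mL kg-1. LD50 was calculated by the Litchfield–Wilcoxon method from mortality within 48 h.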

Series [7] deals with Mus musculus. As to the kind of experiment: Effect on pentylenetetrazole-induced clonic seizures in Swiss albino mouse at 200 mg/kg, ip. It counts as functional, organism-based. Details: dose 200 mg/kg. Put shortly:
(§3)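 Mice pretreated i.p. with compound (200 mg kg-1, 0.5% methylcellulose suspension, 60 min), then pentylenetetrazole 110 mg kg-1 s.c. Scored as number of mice with clonic seizures, tonic convulsions, and deaths. Chi-square test with Yates correction.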

Series [8] deals with Mammalian orthoreovirus 1. As to the kind of experiment: Antiviral activity against Reo virus type-1 infected in BHK-21 cells assessed as protection against virus induced cytopathogenicity after 3 to 4 days by MTT assay. It counts as functional, organism-based. An outline of the steps:
(§4)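 Monolayers were grown overnight at 37 °C, 5% CO2: MDBK at 3×10^4 cells/well, BHK at 5×10^4 cells/well. Cells infected at m.o.i. 0.01. After 1 h, serial compound dilutions added in MEM with 1% FCS. Viability read by MTT after 3–4 days at 37 °C. EC50 is the concentration giving 50% protection from cytopathogenicity.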

For series [9], the species on record is Mus musculus. As to the kind of experiment: Decrease in body temperature in normothermic Swiss albino mouse within 60 to 120 mins. It counts as ADME, organism-based. The settings on record: in vivo.
Series [10] deals with Mus musculus. Description: Decrease in 5-hydroxytryptophan-induced head twitch in Swiss albino mouse at 200 mg/kg, ip measured for 6 two mins interval. It counts as functional, organism-based. Details: dose 200 mg/kg.
In another series the test system is Poliovirus 1. Description: Antiviral activity against Poliovirus type 1 Sabin infected in african green monkey Vero76 cells after 2 days by plaque reduction assay. It is filed as functional, cell-based. The conditions noted are these: Vero 76.
Series [11] deals with Human immunodeficiency virus 1. Description: Antiviral activity against wild type HIV1 3B infected in human MT4 cells assessed as protection against virus induced cytopathogenicity after 4 days by MTT assay. It is filed as functional, organism-based. The settings on record: Human immunodeficiency virus 1, 3B, MT4, 96 h. Put shortly:
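MT-4 cells (1×10^4/well) in RPMI with serial compound dilutions were infected with HIV-1 (100 CCID50; m.o.i. 0.01). After 4 days, viability was measured by MTT. EC50 is the concentration giving 50% protection from virus-induced cytopathogenicity. Compounds were prepared as 100 mM DMSO stocks diluted in medium.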

Series [12] has as its system Bovine viral diarrhea virus 1. Description: Antiviral activity against Bovine viral diarrhea virus infected in MDBK cells assessed as protection against virus induced cytopathogenicity after 3 to 4 days by MTT assay. It counts as functional, organism-based. Put shortly: as §4
Background: Protection from cytopathic effect is a common read-out in antiviral testing.

The subject of series [13] is Mus musculus. Description: Effect on pentylenetetrazole-induced tonic convulsion in Swiss albino mouse at 200 mg/kg, ip. More on the design: dose 200 mg/kg. It is filed as functional, organism-based. Put shortly:
as §3

Series [14] concerns Vesicular stomatitis virus. As to the kind of experiment: Antiviral activity against Vesicular stomatitis virus infected in african green monkey Vero76 cells after 2 days by plaque reduction assay. It counts as functional, organism-based. The settings on record: Vero 76.
Series [15] has as its system Mus musculus. Description: Effect on motor coordination in Swiss albino mouse at 200 mg/kg, ip by chimney test. It counts as ADME, organism-based. Details: dose 200 mg/kg, route intraperitoneal. The conditions noted are these: in vivo.
Series [16] can be described thus: Cytotoxicity against human MT4 cells assessed as reduction of cell viability after 96 hrs by MTT assay. It is filed as cell-based. An outline of the steps:
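Exponentially growing, mock-infected MT-4 cells were seeded at 1×10^5 cells mL-1 in RPMI-1640 with 10% FCS and penicillin/streptomycin, with serial compound dilutions. Incubated 96 h at 37 °C, 5% CO2, then viability read by MTT. CC50 is the concentration reducing viability by 50%.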
For orientation: Formazan colour is commonly taken as a measure of viable cells.

The subject of series [17] is Mus musculus. As to the kind of experiment: Antinociceptive activity in Swiss albino mouse assessed as protection against acetic acid-induced abdominal constriction at 200 mg/kg, ip measured for 10 mins by writhing test. It is filed as functional, organism-based. Details: dose 200 mg/kg. The settings on record: Abdomen.
The test system of the next series is Coxsackievirus B2. As to the kind of experiment: Antiviral activity against Coxsackie virus B2 infected in african green monkey Vero76 cells after 3 days by plaque reduction assay. The conditions noted are these: Vero 76. It is filed as functional, organism-based. Put shortly:
as §2

The next series relates to Human alphaherpesvirus 1. Description: Antiviral activity against HSV1 infected in african green monkey Vero76 cells after 3 days by plaque reduction assay. The conditions noted are these: Vero 76. It is filed as functional, organism-based. Put shortly: as §2
In series [18] the test system is Mus musculus. Description: Effect on motor coordination in Swiss albino mouse at 200 mg/kg, ip by rotarod test. The settings on record: in vivo. More on the design: dose 200 mg/kg, route intraperitoneal. It is filed as ADME, organism-based.

As a reminder, the EC50 is the concentration at which the effect is half-maximal. Broadly, the CC50 is the concentration at which the toxic effect on the cells reaches its halfway point.

Each structure is given as a SMILES string. Calls of active or inactive are those of the source. The rule behind the calls is not given here.

Regarding `CC(C)C12C=CC(C)(CC1)C1C(=O)N(N3CCCCS/C3=N\c3ccc(Cl)c(Cl)c3)C(=O)C12` (centres undefined), the result (with Mus musculus [1]; with Mus musculus [2]; in the series on Vaccinia virus; in the series on Yellow fever virus; in series [5]; in the series on Mus musculus [7]) was inactive. Moreover, the result (in series [8]; in the series on Poliovirus 1; in [12]; with Mus musculus [13]; in series [14]; in the series with Mus musculus [17]) was inactive. Further, the outcome in the series with Coxsackievirus B2 and with Human alphaherpesvirus 1 was inactive. Moreover, the outcome in the series on Mus musculus [3] and with Mus musculus [10] was Active. Moreover, the Activity result in the series filed under Mus musculus [4] is reported as “Toxic”; in the series with Mus musculus [6], “Active”; in the series listed under Mus musculus [9], “Toxic”; with Mus musculus [15], “Non-toxic”; in the series with Mus musculus [18], “Non-toxic”. In addition, the EC50 in series [11] was above 100 µM. Besides, the CC50 at 96 h in series [16] is above 100 µM.

Regarding `CC1=CC2C(C(C)C)CC1C1C(=O)N(N3CCCCS/C3=N\c3ccc(C)cc3)C(=O)C21` (centres undefined), the outcome (in the series on Mus musculus [1]; in the series on Mus musculus [2]; in the series with Vaccinia virus; in the series with Yellow fever virus; in series [5]; in the series on Mus musculus [7]) was inactive. The result (in series [8]; with Mus musculus [10]; in the series with Poliovirus 1; in [12]; in the series on Mus musculus [13]; in series [14]) was inactive. The outcome in the series on Mus musculus [17], in the series with Coxsackievirus B2 and in the series with Human alphaherpesvirus 1 was inactive. Also, the outcome with Mus musculus [3] was Active. Further, the Activity result in the series filed under Mus musculus [4] was “Toxic”; with Mus musculus [6], “Active”; in the series filed under Mus musculus [9], “Toxic”; with Mus musculus [15], “Non-toxic”; in the series on Mus musculus [18] it was “Non-toxic”.
